Assays:
MT4 [1] = experiment: Compound was evaluated for inhibitory effect against MT-4 cells of HIV-2 at a concentration of 4(3.9) ug/mL (uM).; type: functional, Homo sapiens
Procedure, shortened: (§1)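 HIV-2 (ROD strain) infected MT-4 cells at multiplicity of infection 0.02, incubated with a range of compound concentrations for 4 days. Viable cells counted by MTT method. Per-concentration inhibition of virus-induced cytopathogenicity; values are means of two separate experiments.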

MT4 [2] = experiment: Compound was evaluated for inhibitory effect against MT-4 cells of HIV-1 at a concentration of 4(3.9) ug/mL (uM).; type: functional, Homo sapiens
Procedure, shortened: (§2)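 HIV-1 (HTLV-III_B) infected MT-4 cells at multiplicity of infection 0.02, incubated with a range of compound concentrations for 4 days. Viable cells counted by MTT method. Per-concentration inhibition of virus-induced cytopathogenicity; values are means of two separate experiments.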

MT4 [3] = experiment: Compound was evaluated for inhibitory effect against MT-4 cells of HIV-2 at a concentration of 0.8(0.8) ug/mL (uM).; type: functional, Homo sapiens; procedure, shortened: as §1
MT4 [4] = experiment: Compound was evaluated for inhibitory effect against MT-4 cells of HIV-2 at a concentration of 100(98) ug/mL (uM).; type: functional, Homo sapiens; procedure, shortened: as §1
MT4 [5] = experiment: Compound was evaluated for inhibitory effect against MT-4 cells of HIV-2 at a concentration of 20(19.6) ug/mL (uM).; type: functional, Homo sapiens; procedure, shortened: as §1
MT4 [6] = experiment: Compound tested for its inhibition of HIV-1 induced cytopathogenicity in MT-4 cells.; type: functional; settings: Homo sapiens, read-out: ED50 (the source's name)
Procedure, shortened: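 MT-4 cells infected with HIV-1 (HTLV-III_B) at MOI 0.02 and incubated 4 days with a range of compound concentrations. Viable cells were counted by MTT. ED50 is the 50% antiviral dose from inhibition of virus-induced cytopathogenicity, given as the mean of two separate experiments.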

MT4 [7] = experiment: Compound tested for its inhibition of HIV-2 induced cytopathogenicity in MT-4 cells.; type: functional; settings: Homo sapiens, read-out: ED50 (the source's name)
Procedure, shortened: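 MT-4 cells infected with HIV-2 (ROD) at MOI 0.02 and incubated 4 days with a range of compound concentrations. Viable cells were counted by MTT. ED50 is the dose giving 50% inhibition of virus-induced cytopathogenicity, given as the mean of two separate experiments.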

MT4 [8] = experiment: Compound was evaluated for inhibitory effect against MT-4 cells of HIV-1 at a concentration of 0.8(0.8) ug/mL (uM).; type: functional, Homo sapiens; procedure, shortened: as §2
MT4 [9] = experiment: Compound was evaluated for inhibitory effect against MT-4 cells of HIV-1 at a concentration of 100(98) ug/mL (uM).; type: functional, Homo sapiens; procedure, shortened: as §2
MT4 [10] = experiment: Compound tested for its ability to reduce viability of mock-infected MT-4 cells.; type: functional; settings: Homo sapiens, read-out: CD50 (the source's name)
Procedure, shortened: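 Mock-infected MT-4 cells were incubated 4 days with a range of compound concentrations, and viability was read by MTT. CD50 is the 50% cytotoxic dose from reduced viability, given as the mean of two separate experiments.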

MT4 [11] = experiment: Cell viability at a concentration of 0.8(0.8) ug/mL (uM).; type: functional, Homo sapiens
MT4 [12] = experiment: Cell viability at a concentration of 100(98) ug/mL (uM).; type: functional, Homo sapiens
MT4 [13] = experiment: Cell viability at a concentration of 20(19.6) ug/mL (uM).; type: functional, Homo sapiens
MT4 [14] = experiment: Cell viability at a concentration of 4(3.9) ug/mL (uM).; type: functional, Homo sapiens
[15] = molecular target: Human immunodeficiency virus type 1 reverse transcriptase (Human immunodeficiency virus 1) (UniProt Q72547); experiment: Compound tested for % inhibition of cell-free HIV-1 Reverse Transcriptase at a concentration of 490 uM
Procedure, shortened: (§3)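 HIV-1 RT came from disrupted, partially purified, concentrated virions. Reaction ran 30 min at 37 °C in 50 mM Tris-HCl pH 8.4 with 2 mM DTT, 100 mM KCl, 10 mM MgCl2, 0.1% Triton X-100, [methyl-3H]dTTP (1 µCi, 30 Ci/mmol), poly(rA)·oligo(dT) template and compound. It was stopped with 5% TCA, and precipitate was filter-collected and scintillation-counted. Variation was at most 10%.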

[16] = molecular target: Human immunodeficiency virus type 1 reverse transcriptase (Human immunodeficiency virus 1) (UniProt Q72547); experiment: Inhibitory dose at a concentration 490 uM cell-free HIV-1 Reverse Transcriptase
Procedure, shortened: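 HIV-1 RT from disrupted, partially purified and concentrated virions. 37 °C for 30 min in 50 mM Tris-HCl pH 8.4, 2 mM DTT, 100 mM KCl, 10 mM MgCl₂, 0.1% Triton X-100, 1 µCi [methyl-³H]dTTP, 0.01 unit poly(rA)·oligo(dT). Stopped with 5% TCA; precipitate collected on glass-fiber filters and counted by scintillation. Means of two experiments; variation ≤10%.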

[17] = molecular target: Human immunodeficiency virus type 1 reverse transcriptase (Human immunodeficiency virus 1) (UniProt Q72547); experiment: Compound tested for % inhibition of cell-free HIV-1 Reverse Transcriptase at a concentration of 19.6 uM; procedure, shortened: as §3
[18] = molecular target: Human immunodeficiency virus type 1 reverse transcriptase (Human immunodeficiency virus 1) (UniProt Q72547); experiment: Compound tested for % inhibition of cell-free HIV-1 Reverse Transcriptase at a concentration of 3.9 uM; procedure, shortened: as §3
MT4 [19] = experiment: Compound was evaluated for inhibitory effect against MT-4 cells of HIV-1 at a concentration of 20(19.6) ug/mL (uM).; type: functional, Homo sapiens; procedure, shortened: as §2
MOLT-4 (Homo sapiens) = experiment: Compound tested for % inhibition of giant cell formation at a concentration of 98 uM
[20] = system: Human immunodeficiency virus 1; experiment: as above
MT4 [21] = experiment: Compound was evaluated for inhibitory effect against MT-4 cells of HIV-2 at a concentration of 4(4.3) ug/mL (uM).; type: functional, Homo sapiens; procedure, shortened: as §1
MT4 [22] = experiment: Compound was evaluated for inhibitory effect against MT-4 cells of HIV-1 at a concentration of 20(21.4) ug/mL (uM).; type: functional, Homo sapiens; procedure, shortened: as §2
MT4 [23] = experiment: Compound was evaluated for inhibitory effect against MT-4 cells of HIV-1 at a concentration of 4(4.3) ug/mL (uM).; type: functional, Homo sapiens; procedure, shortened: as §2
MT4 [24] = experiment: Compound was evaluated for inhibitory effect against MT-4 cells of HIV-2 at a concentration of 0.8(0.9) ug/mL (uM).; type: functional, Homo sapiens; procedure, shortened: as §1
MT4 [25] = experiment: Compound was evaluated for inhibitory effect against MT-4 cells of HIV-2 at a concentration of 100(107) ug/mL (uM).; type: functional, Homo sapiens; procedure, shortened: as §1
MT4 [26] = experiment: Compound was evaluated for inhibitory effect against MT-4 cells of HIV-2 at a concentration of 20(21.4) ug/mL (uM).; type: functional, Homo sapiens; procedure, shortened: as §1
MT4 [27] = experiment: Compound was evaluated for inhibitory effect against MT-4 cells of HIV-1 at a concentration of 0.8(0.9) ug/mL (uM).; type: functional, Homo sapiens; procedure, shortened: as §2
MT4 [28] = experiment: Compound was evaluated for inhibitory effect against MT-4 cells of HIV-1 at a concentration of 100(107) ug/mL (uM).; type: functional, Homo sapiens; procedure, shortened: as §2
MT4 [29] = experiment: Cell viability at a concentration of 20(21.4) ug/mL (uM).; type: functional, Homo sapiens
MT4 [30] = experiment: Cell viability at a concentration of 0.8(0.9) ug/mL (uM).; type: functional, Homo sapiens
MT4 [31] = experiment: Cell viability at a concentration of 100(107) ug/mL (uM).; type: functional, Homo sapiens
MT4 [32] = experiment: Cell viability at a concentration of 4(4.3) ug/mL (uM).; type: functional, Homo sapiens
[33] = molecular target: Human immunodeficiency virus type 1 reverse transcriptase (Human immunodeficiency virus 1) (UniProt Q72547); experiment: Compound tested for % inhibition of cell-free HIV-1 Reverse Transcriptase at a concentration of 4.3 uM
Procedure, shortened: (§4)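 HIV-1 RT from partially purified, concentrated disrupted virions. Reaction at 37 °C for 30 min in 50 mM Tris-HCl pH 8.4, 2 mM DTT, 100 mM KCl, 10 mM MgCl2, 0.1% Triton X-100, with 1 µCi [methyl-3H]dTTP (30 Ci/mmol) and 0.01 unit poly(rA)·oligo(dT). Stopped with 5% TCA; precipitate collected on glass-fiber filters and counted by liquid scintillation. Experimental variation at most 10%.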

[34] = molecular target: Human immunodeficiency virus type 1 reverse transcriptase (Human immunodeficiency virus 1) (UniProt Q72547); experiment: Compound tested for % inhibition of cell-free HIV-1 Reverse Transcriptase at a concentration of 535 uM; procedure, shortened: as §4
[35] = molecular target: Human immunodeficiency virus type 1 reverse transcriptase (Human immunodeficiency virus 1) (UniProt Q72547); experiment: Inhibitory dose at a concentration 535 uM cell-free HIV-1 Reverse Transcriptase; procedure, shortened: as §4
[36] = molecular target: Human immunodeficiency virus type 1 reverse transcriptase (Human immunodeficiency virus 1) (UniProt Q72547); experiment: Compound tested for % inhibition of cell-free HIV-1 Reverse Transcriptase at a concentration of 21.4 uM.; procedure, shortened: as §4
[37] = system: Human immunodeficiency virus 1; experiment: Compound tested for % inhibition of giant cell formation at a concentration of 107 uM

Q: Which Inhibition (MT4 [1]) does the source give for O=S(=O)([O-])c1cc(O)c2c(NS(=O)(=O)c3ccc(-c4ccc(S(=O)(=O)Nc5cc(S(=O)(=O)[O-])cc6cc(S(=O)(=O)[O-])cc(O)c56)cc4)cc3)cc(S(=O)(=O)[O-])cc2c1.[Na+].[Na+].[Na+].[Na+] here?
A: Its Inhibition is 7%.

Q: What about the Inhibition (MT4 [2]) of the same molecule?
A: The Inhibition was 15%.

Q: What about the Inhibition (MT4 [3]) of the same molecule?
A: Its Inhibition is 6%.

Q: What about the Inhibition (MT4 [4]) of the same molecule?
A: The Inhibition was 100%.

Q: What about the Inhibition (MT4 [5]) of the same molecule?
A: The Inhibition was 20%.

Q: And the EC50 (MT4 [6])?
A: Its EC50 is 7.8 µg/mL.

Q: What about the EC50 (MT4 [7]) of the same molecule?
A: The EC50 was 37 µg/mL.

Q: And the Inhibition (MT4 [8])?
A: The Inhibition was 5%.

Q: And the Inhibition (MT4 [9])?
A: The Inhibition was 100%.

Q: What about the CC50 (MT4 [10]) of the same molecule?
A: Its CC50 is over 100 µg/mL.

Q: What about the Cell viability (MT4 [11]) of the same molecule?
A: Its Cell viability is 0.

Q: And the Cell viability (MT4 [12])?
A: The Cell viability was 0.

Q: And the Cell viability (MT4 [13])?
A: Its Cell viability is 0.

Q: What about the Cell viability (MT4 [14]) of the same molecule?
A: Its Cell viability is 0.

Q: And the inhibition [15]?
A: The inhibition was 100%.

Q: What about the ID50 [16] of the same molecule?
A: The ID50 was 190 µg/mL.

Q: And the inhibition [17]?
A: The inhibition was 30%.

Q: And the inhibition [18]?
A: The inhibition was 0%.

Q: What about the Inhibition (MT4 [19]) of the same molecule?
A: Its Inhibition is 100%.

Q: And the inhibition at 98 µM (MOLT-4 (Homo sapiens))?
A: The inhibition at 98 µM was 100%.

Q: What about the inhibition [20] of the same molecule?
A: The inhibition was 100%.

Q: For O=C(CCCCCCCCCCC(=O)Nc1cc(S(=O)(=O)O)cc2cc(S(=O)(=O)[O-])cc(O)c12)Nc1cc(S(=O)(=O)O)cc2cc(S(=O)(=O)[O-])cc(O)c12.[Na+].[Na+], which Inhibition (MT4 [21]) is on record?
A: Its Inhibition is 3%.

Q: And the Inhibition (MT4 [22])?
A: The Inhibition was 14%.

Q: What about the Inhibition (MT4 [23]) of the same molecule?
A: The Inhibition was 2%.

Q: What about the Inhibition (MT4 [24]) of the same molecule?
A: Its Inhibition is 3%.

Q: What about the Inhibition (MT4 [25]) of the same molecule?
A: The Inhibition was 100%.

Q: And the Inhibition (MT4 [26])?
A: The Inhibition was 4%.

Q: What about the EC50 (MT4 [6]) of the same molecule?
A: Its EC50 is 39 µg/mL.

Q: What about the EC50 (MT4 [7]) of the same molecule?
A: Its EC50 is 43 µg/mL.

Q: What about the Inhibition (MT4 [27]) of the same molecule?
A: The Inhibition was 0%.

Q: And the Inhibition (MT4 [28])?
A: The Inhibition was 100%.

Q: What about the Cell viability (MT4 [29]) of the same molecule?
A: The Cell viability was 9.

Q: What about the CC50 (MT4 [10]) of the same molecule?
A: Its CC50 is over 100 µg/mL.

Q: And the Cell viability (MT4 [30])?
A: Its Cell viability is 4.

Q: And the Cell viability (MT4 [31])?
A: The Cell viability was 0.

Q: What about the Cell viability (MT4 [32]) of the same molecule?
A: Its Cell viability is 5.

Q: And the inhibition [33]?
A: Its inhibition is 15%.

Q: And the inhibition [34]?
A: Its inhibition is 100%.

Q: And the ID50 [35]?
A: The ID50 was 160 µg/mL.

Q: What about the inhibition [36] of the same molecule?
A: Its inhibition is 44%.

Q: And the inhibition [37]?
A: Its inhibition is 99%.

— ChEMBL document CHEMBL1125724, “Potential anti-AIDS agents. Synthesis and antiviral activity of naphthalenesulfonic acid derivatives against HIV-1 and HIV-2” (1991)
